In ChEMBL document CHEMBL1143048, “Inhibition of monoamine oxidase B by selected benzimidazole and caffeine analogues” (Bioorg Med Chem, 2007):
Activity calls are given as the source filed them. The calls are words filed in the database; no cut-off is given here.

Target: not listed separately
Experiment: Inhibition baboon liver mitochondrial MAOB
Set-up: species or system Papio hamadryas
In short: (§1)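 Mitochondrial fraction from baboon liver was used as the enzyme source, without MAO-A inactivation. Incubations were run in 100 mM sodium phosphate, pH 7.4, with 0.15 mg protein/mL, MMTP at four levels (30–120 μM), three inhibitor levels, and 4% DMSO final, for 15 min at 37 °C. Reactions were stopped with perchloric acid. MMDP⁺ was read at 420 nm, and Lineweaver-Burk plots were constructed.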

Row | Ki | SMILES
1 | 15 µM | Cn1c(/C=C/c2ccc(F)cc2)nc2ccccc21
2 | 39.7 µM | Cn1c(=O)c2c(nc(/C=C/c3ccco3)n2C)n(C)c1=O
3 | 11.3 µM | Cn1c(=O)c2c(nc(/C=C/c3ccsc3)n2C)n(C)c1=O
4 | 2.83 µM | Cn1c(/C=C/c2ccc(Cl)cc2)nc2ccccc21
5 | 0.239 µM | Cn1c(=O)c2c(nc(/C=C/c3cc(C(F)(F)F)cc(C(F)(F)F)c3)n2C)n(C)c1=O
6 | 3.26 µM | Cc1ccc(/C=C/c2nc3ccccc3n2C)cc1
7 | 18.7 µM | Cn1c(/C=C/c2ccccc2)nc2ccccc21
8 | 0.43 µM | Cn1c(/C=C/c2ccc(C(F)(F)F)cc2)nc2ccccc21
9 | 0.036 µM | Cn1c(=O)c2c(nc(/C=C/c3ccc(Cl)c(Cl)c3)n2C)n(C)c1=O
10 | 1.58 µM | Cn1c(=O)c2c(nc(/C=C/c3cccs3)n2C)n(C)c1=O
11 | 1220 µM | Cc1nc2ccccc2[nH]1
12 | 0.086 µM | Cn1c(=O)c2c(nc(/C=C/c3cccc(Br)c3)n2C)n(C)c1=O
13 | 5.82 µM | COc1ccc(/C=C/c2nc3ccccc3n2C)cc1
14 | 2080 µM | Cn1cnc2ccccc21
15 | 39.9 µM | Cn1c(=O)c2c(nc3c4ccccc4ncn32)n(C)c1=O
16 | 2.54 µM | Cn1c(/C=C/c2ccc(Br)cc2)nc2ccccc21

Organism: Papio hamadryas
Experiment: Inhibition baboon liver mitochondrial MAOB upto 50 uM
In short: as §1

Row | Activity | SMILES
17 | inactive | CCn1c(=O)c2c(nc3c4ccccc4ncn32)n(CC)c1=O
